Compounds with a hit are over-represented: about 3.6% of the library has one in this group of screens.
Measles CPE = protection of cells from measles virus | Measles virus-infected cells, CPE protection, absorbance | protection (pct of control), % at 4 µM | AID 841 | 1.5% of 140,000 active; in the data active means protection mostly above about 24%, no sharp cut-off; inactive means mostly below about 26%
Yeast lifespan up = yeast lifespan extension. S. cerevisiae growth with nicotinamide, OD615; deaD strain in restrictive glucose medium. inhibition of the nicotinamide effect, % at 10 µM. 0.68% of 130,000 active. AID 775;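 active means inhibition above a set limit, placed 3 SD over the median of all compounds, cut at about 26% in these data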;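 further: 0% = nicotinamide-treated wells and 100% = cells grown without nicotinamide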
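Test system – modified budding yeast, DeaD strain · Compound – single dose 10 µM compound, 0.25% DMSO · Times – culture preincubation 4 h, compound exposure 48 h, both 30 °C · Detection – optical density (absorbance) at 615 nm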
RAM inhibit = inhibitors of the yeast RAM network. S. cerevisiae dse1pr::URA3 reporter, 5-FOA growth OD615, 2 d; analog-sensitive cbk1-as2 kinase mutant strain. inhibition, % at 50 µM. 1.8% of 190,000 active. AID 868;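 active means inhibition above a set limit, 3 SD over mean compound inhibition, cut at about 8.4% in these data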;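 further: 0% = DMSO-only wells with no growth and 100% = 10 µM 1-NA-PP1 full growth; inhibition rescues growth on 5-FOA so higher OD means more RAM inhibition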
Phagocyt inh = macrophage phagocytosis inhibition; AID 1029; J774A.1 macrophage IgG-bead phagocytosis, imaging; inhibition, % at 5 µM; 0.07% of 110,000 active;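 active means inhibition above the mean of the plate negative controls plus 5 SD, cut at about 13% in these data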;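 further: phagocytic index as fraction of beads internalized from green versus red external bead signal; plate controls were DMSO negative control for no effect and cytochalasin-D positive control for full effect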
Yeast growth inh = reduces growth of yeast BB579 in restrictive medium. S. cerevisiae BB579 growth, OD615, 48 h. inhibition, % at 10 µM. 0.51% of 140,000 active. AID 804;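 active means inhibition above a set limit, 3 SD over the mean compound inhibition, cut at about 44% in these data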
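Material: Saccharomyces cerevisiae DeaD strain BB579, replicative lifespan model yeast; buffer or medium: CSMM-D restrictive synthetic medium containing dextrose (glucose); compound: 10 µM single dose, DMSO 0.25%; timing: 48 h compound exposure at 30 °C after 4 h preincubation; signal: turbidity as optical density at 615 nm; benchmarks: positive control amphotericin B 10 µg/mL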
RAM efflux-def = restores 5-FOA growth of efflux-deficient yeast; shares compounds with RAM inhibit; S. cerevisiae efflux-deficient reporter strain, 5-FOA growth OD615, 2 days; max inhibition, %; 1,200 tested, under 10 active; call rule not given here;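 further: plate controls were vehicle for no effect and reference inhibitor for full effect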
Active calls of the source: *; . = no result shown.

SMILES	Measles CPE	Yeast lifespan up	RAM inhibit	Phagocyt inh	Yeast growth inh	RAM efflux-def
C=CCOC(=O)/C(=C/c1cccc2ccccc12)NC(=O)c1ccccc1	13	9	42*	-6	-45	2
COC(=O)c1scc(C)c1N/N=C(\C)c1ccc(F)cc1F	4	-3	13*	0	-51	5
O=C(C1=C[C@H](c2coc3ccccc3c2=O)C[C@H](OCCCCO)O1)N1CCN(Cc2ccc3c(c2)OCO3)CC1	.	.	0	.	.	.
CC1=NN(c2nc(-c3ccccc3)cs2)C(=O)C1N=Nc1ccccc1 (stereo not given)	.	.	5	.	.	.
Cc1c(-c2ccccc2)[nH]n2c(=O)c3c(nc12)CCCC3	18	2	0	-2	-37	.
CN(C)S(=O)(=O)N1CCC(c2ccc(F)cc2)C(COc2ccc3c(c2)OCO3)C1 (stereo not given)	24	1	17*	2	-6	4
COc1ccc(NCc2nnc(SCC(=O)Nc3ccccc3)n2C)cc1	.	.	2	.	.	.
CCOCCCNC(=O)/C(C#N)=C/c1ccc(-c2ccc(S(=O)(=O)N3CCOCC3)cc2)o1	4	0	12*	-3	-27	3
COc1ccc(S(=O)(=O)N2CCCCC2)cc1NC(=O)C1CCCO1 (stereo not given)	.	.	1	.	.	.
CSc1nc(Cl)c(Cc2ccc(OC(C)C)cc2)c(N2CCOCC2)n1	14	-8	12*	-2	-46	2
CC(OC(=O)c1oc2ccccc2c1COc1ccccc1)C(=O)NC(N)=O (stereo not given)	.	.	3	.	.	.
COC(=O)c1ccc(OC)c(CSc2nnc(-c3ccc(C(C)(C)C)cc3)o2)c1	7	-8	14*	-2	-36	4
N#C/C(=C\c1c[nH]c2ccccc12)C(=O)Nc1ncc(Cc2ccc(Cl)cc2Cl)s1	2	3	14*	2	-44	3
CCN(CC)c1ccc(C(=O)OCC(=O)Nc2ccccc2-c2ccccc2)cc1	18	7	22*	-4	-50	5
CC(=O)N1CCc2cc(S(=O)(=O)NCCCN3CCN(Cc4ccccc4)CC3)ccc21	17	0	0	-1	-44	.
COc1ccc(CN2C(=O)c3ccccc3C(/C=N\OCc3ccc(C)cc3)C2=O)cc1 (stereo not given)	26	0	14*	.	-36	4
CCOC(=O)c1ccc(COC(=O)c2ccc3c(c2)-c2ccccc2C3=O)cc1	22	-1	12*	-1	-4	5
Cc1ccc(C)c(N2CCN(C(=O)c3ccc(Cn4c(=S)[nH]c5ccc(N6CCOCC6)cc5c4=O)cc3)CC2)c1	.	.	13*	.	.	3
COc1ccc2c(C)cc(SCC(=O)Nc3ccc(Cl)cn3)nc2c1	5	-4	5	3	-14	.
CCS(=O)(=O)c1ccc(-c2csc(-c3ccc(Cl)cc3)n2)c(Cl)c1Cl	3	-25	12*	0	-23	3
COC(=O)NCN1C(=O)C2C3C=CC(C3)C2C1=O (stereo not given)	.	.	0	.	.	.
NC(=O)CN(c1ccc([N+](=O)[O-])cc1)S(=O)(=O)c1ccccc1	.	.	3	.	.	.
C=CCSc1nc(-c2ccc(OC)cc2)c(C#N)c(=O)n1CC=C	.	.	12*	.	.	2
CC(/C=C/C=C/c1ccccc1)=N/NC(=O)CNc1ccccc1C	10	-2	7	0	-25	.
CCCCCOC(=O)C1C(c2ccccc2)C(C(=O)O)C1c1ccccc1 (stereo not given)	10	32*	15*	-4	-38	3
SMILES	Measles CPE	Yeast lifespan up	RAM inhibit	Phagocyt inh	Yeast growth inh	RAM efflux-def
Cc1cccc(C(=O)NC(=S)NNC(=O)c2ccc(Cl)cc2)c1	29	17	6	-1	-9	.
Oc1cccc2cc3cccc(O)c3c(O)c12	.	.	1	.	.	.
O=C(O)c1sc2cccc(Cl)c2c1Cl	.	.	0	.	.	.
CN(C)c1ccnc(Oc2ccc(Cl)cc2)c1C#N	6	-28	0	.	-37	.
COc1ccc(/C(N)=N/OC(=O)Cc2ccc(OC)c(OC)c2)cc1	15	-6	0	-2	-11	.
COc1ccccc1NC(=O)c1ccc(COc2ccc3c(c2)CCC3)cc1	32	9	8	-1	-42	.
COc1ccc(CNC(=O)c2cc3c(s2)CN(Cc2ccccc2)C3)cc1	.	.	3	.	.	.
COc1cc(OC)cc(-c2nnc(SCc3cccc(C(=O)O)c3)o2)c1	3	-8	14*	0	-17	3
CCCC(c1nnnn1Cc1ccco1)N1CCN(c2cc(Cl)ccc2C)CC1 (stereo not given)	6	0	21*	-1	-65	2
O=C(CN1CCCCCC1=O)N1CCN(S(=O)(=O)c2cccs2)CC1	.	.	1	.	.	.
Cc1cc2c(C)ccc(C)c2nc1SCC(=O)c1cccs1	20	-13	14*	0	-42	2
Cc1nc(NC(=O)COC(=O)c2ccc(S(=O)(=O)N3CCc4ccccc4C3)cc2)c(Cl)cc1Cl	.	.	2	.	.	.
CCCOc1ccc(/C=N/Nc2ccccc2[N+](=O)[O-])c(OCCC)c1	4	0	16*	-11	-20	6
COc1ccc(-c2csc(NCc3ccco3)n2)cc1C	11	-17	13*	-3	-46	5
COc1ccc(Oc2ccc(/C=C/C(=O)c3cccc(OC)c3)cc2[N+](=O)[O-])cc1	11	2	11*	-3	-42	5
COc1cc(NC(=S)NCCN2CCOCC2)cc(OC)c1	5	-4	1	-5	-11	.
Fc1ccc(CSc2nnc(Cc3sc(-c4ccccc4)nc3-c3ccccc3)o2)cc1	10	13	22*	-1	-71	2
CN(C)c1nc(Oc2ccc(=O)[nH]n2)nc(N2CCOCC2)n1	4	-16	1	.	-15	.
C=CCOC(=O)C1=C[C@@H](c2ccc(C(F)(F)F)cc2)[C@H](CCCO)[C@@H](OCC)O1	.	.	1	.	.	.
Cc1cc(C(=O)COc2ccc(Cl)cc2Br)c(C)n1C	.	.	12*	.	.	3
CC(C)(C)OC(=O)N1CCCC1C(=O)O (stereo not given)	7	-23	2	0	-32	.
COc1cccc(-c2nc(=S)c3c(n2Cc2ccco2)CCCC3)c1	14	15	14*	-2	-16	2
CN(C)CCNC(=O)CNC(=S)N(Cc1ccccc1)Cc1ccccc1F	.	.	-1	.	.	.
CCN(CC(=O)Nc1ccccc1-c1ccccc1)Cc1nc2ccccc2c(=O)[nH]1	.	.	1	.	.	.
CCOC(=O)Cc1csc(NC(=S)NC(=O)c2cc(OC)cc(OC)c2)n1	.	.	1	.	.	.
Fc1ccc(Nc2ccnc(Nc3ccc(F)cc3)n2)cc1	6	-6	-1	-5	-28	.
COC(=O)c1cc(=O)n(Cc2cccs2)c(=Nc2ccc(F)cc2)s1	.	.	1	.	.	.
CCNC(=S)SCCOc1ccc(C)cc1	5	-9	-1	-5	-2	.

Bioassay records from PubChem.
